Results taken from ChEMBL document CHEMBL3864121, “Development of ebsulfur analogues as potent antibacterials against methicillin-resistant Staphylococcus aureus” (Bioorg Med Chem, 2016).
In brackets after ≈: the same amount, converted by molar mass.

Experiments:
Type in all cases: functional
Staphylococcus aureus [1] = test: Antibacterial activity against methicillin-sensitive Staphylococcus aureus ATCC 25923 measured after overnight incubation by broth double-dilution method
Outline: (§1)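 MIC by broth double-dilution in liquid Mueller-Hinton medium. Values are reported in µg/mL.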

Listeria monocytogenes = test: Antibacterial activity against Listeria monocytogenes ATCC 19115 measured after overnight incubation by broth double-dilution method
Outline: (§2)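 MIC by broth double-dilution in Mueller-Hinton medium. Re-testing at the time-kill inoculum used 1×10^6 CFU/mL.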

Staphylococcus aureus [2] = test: Antibacterial activity against methicillin-resistant Staphylococcus aureus 1 measured after overnight incubation by broth double-dilution method; outline: as §1
Enterococcus faecalis [3] = test: Antibacterial activity against Enterococcus faecalis ATCC 29212 measured after overnight incubation by broth double-dilution method; outline: as §2
Staphylococcus aureus [4] = test: Antibacterial activity against methicillin-resistant Staphylococcus aureus USA200 measured after overnight incubation by broth double-dilution method; outline: as §1
Staphylococcus aureus [5] = test: Antibacterial activity against methicillin-resistant Staphylococcus aureus C1 measured after overnight incubation by broth double-dilution method; outline: as §1
Staphylococcus aureus [6] = test: Antibacterial activity against methicillin-resistant Staphylococcus aureus C16 measured after overnight incubation by broth double-dilution method; outline: as §1
Staphylococcus aureus [7] = test: Antibacterial activity against methicillin-resistant Staphylococcus aureus G6 measured after overnight incubation by broth double-dilution method; outline: as §1
Enterococcus faecalis [8] = test: Antibacterial activity against Enterococcus faecalis ATCC 49533 measured after overnight incubation by broth double-dilution method; outline: as §2
Staphylococcus aureus [9] = test: Antibacterial activity against methicillin-resistant Staphylococcus aureus ATCC 33591 measured after overnight incubation by broth double-dilution method; outline: as §1
Enterococcus = test: Antibacterial activity against Vancomycin-resistant Enterococcus measured after overnight incubation by broth double-dilution method; outline: as §1
Staphylococcus aureus [10] = test: Antibacterial activity against methicillin-resistant Staphylococcus aureus C2 measured after overnight incubation by broth double-dilution method; outline: as §1
Staphylococcus aureus [11] = test: Antibacterial activity against methicillin-resistant Staphylococcus aureus BRS3 measured after overnight incubation by broth double-dilution method; outline: as §1
Staphylococcus aureus [12] = test: Antibacterial activity against methicillin-resistant Staphylococcus aureus S17 measured after overnight incubation by broth double-dilution method; outline: as §1
Staphylococcus aureus [13] = test: Antibacterial activity against methicillin-resistant Staphylococcus aureus 2 measured after overnight incubation by broth double-dilution method; outline: as §1
Staphylococcus aureus [14] = test: Antibacterial activity against methicillin-sensitive Staphylococcus aureus ATCC 6538 measured after overnight incubation by broth double-dilution method; outline: as §1
Enterococcus faecium = test: Antibacterial activity against Enterococcus faecium BM4105-RF measured after overnight incubation by broth double-dilution method; outline: as §1
Staphylococcus aureus [15] = test: Antibacterial activity against methicillin-resistant Staphylococcus aureus NRS77 measured after overnight incubation by broth double-dilution method; outline: as §1
Staphylococcus aureus [16] = test: Antibacterial activity against methicillin-resistant Staphylococcus aureus C19 measured after overnight incubation by broth double-dilution method; outline: as §1
Staphylococcus aureus [17] = test: Antibacterial activity against methicillin-resistant Staphylococcus aureus S24 measured after overnight incubation by broth double-dilution method; outline: as §1
Staphylococcus aureus [18] = test: Antibacterial activity against methicillin-resistant Staphylococcus aureus USA300 measured after overnight incubation by broth double-dilution method; outline: as §1
[19] = tested on: Mycolicibacterium smegmatis; test: Antibacterial activity against Mycobacterium smegmatis MC2-155 measured after overnight incubation by broth double-dilution method; conditions: str. MC2 155; outline: as §1
[20] = tested on: Staphylococcus epidermidis; test: Antibacterial activity against Staphylococcus epidermidis ATCC 35984 measured after overnight incubation by broth double-dilution method; conditions: RP62A; outline: as §2
Staphylococcus aureus [21] = test: Antibacterial activity against methicillin-resistant Staphylococcus aureus S22 measured after overnight incubation by broth double-dilution method; outline: as §1
Staphylococcus aureus [22] = test: Antibacterial activity against methicillin-resistant Staphylococcus aureus NRS51 measured after overnight incubation by broth double-dilution method; outline: as §1
Staphylococcus aureus [23] = test: Antibacterial activity against methicillin-sensitive Staphylococcus aureus ATCC 29213 measured after overnight incubation by broth double-dilution method; outline: as §1
Staphylococcus aureus [24] = test: Antibacterial activity against methicillin-resistant Staphylococcus aureus USA600 measured after overnight incubation by broth double-dilution method; outline: as §1
Staphylococcus aureus [25] = test: Antibacterial activity against methicillin-resistant Staphylococcus aureus S14 measured after overnight incubation by broth double-dilution method; outline: as §1
Staphylococcus aureus [26] = test: Antibacterial activity against methicillin-resistant Staphylococcus aureus NRS4 measured after overnight incubation by broth double-dilution method; outline: as §1
Staphylococcus aureus [27] = test: Antibacterial activity against methicillin-resistant Staphylococcus aureus C7 measured after overnight incubation by broth double-dilution method; outline: as §1
Staphylococcus aureus [28] = test: Antibacterial activity against methicillin-resistant Staphylococcus aureus G12 measured after overnight incubation by broth double-dilution method; outline: as §1
Staphylococcus aureus [29] = test: Antibacterial activity against methicillin-resistant Staphylococcus aureus USA100 measured after overnight incubation by broth double-dilution method; outline: as §1
Staphylococcus aureus [30] = test: Antibacterial activity against methicillin-resistant Staphylococcus aureus G14 measured after overnight incubation by broth double-dilution method; outline: as §1
Staphylococcus aureus [31] = test: Antibacterial activity against methicillin-resistant Staphylococcus aureus G1 measured after overnight incubation by broth double-dilution method; outline: as §1
Staphylococcus aureus [32] = test: Antibacterial activity against methicillin-resistant Staphylococcus aureus C14 measured after overnight incubation by broth double-dilution method; outline: as §1

Compound	MIC (Staphylococcus aureus [1])	MIC (Listeria monocytogenes)	MIC (Staphylococcus aureus [2])	MIC (Enterococcus faecalis [3])	MIC (Staphylococcus aureus [4])	MIC (Staphylococcus aureus [5])	MIC (Staphylococcus aureus [6])	MIC (Staphylococcus aureus [7])	MIC (Enterococcus faecalis [8])	MIC (Staphylococcus aureus [9])	MIC (Enterococcus)	MIC (Staphylococcus aureus [10])	MIC (Staphylococcus aureus [11])	MIC (Staphylococcus aureus [12])	MIC (Staphylococcus aureus [13])	MIC (Staphylococcus aureus [14])	MIC (Enterococcus faecium)	MIC (Staphylococcus aureus [15])	MIC (Staphylococcus aureus [16])	MIC (Staphylococcus aureus [17])	further results
O=c1c2ccccc2[s+]([O-])n1C1CCCCCCC1 (stereo not given)	> 125 µg/mL	> 125 µg/mL	> 125 µg/mL	> 125 µg/mL	> 125 µg/mL	> 125 µg/mL	> 125 µg/mL	> 125 µg/mL	> 125 µg/mL	> 125 µg/mL	> 125 µg/mL	> 125 µg/mL	> 125 µg/mL	> 125 µg/mL	> 125 µg/mL	> 125 µg/mL	> 125 µg/mL	> 125 µg/mL	> 125 µg/mL	125 µg/mL (≈ 451 µM)	MIC (Staphylococcus aureus [18]): > 125 µg/mL; MIC [19]: > 125 µg/mL; MIC [20]: > 125 µg/mL; MIC (Staphylococcus aureus [21]): > 125 µg/mL; MIC (Staphylococcus aureus [22]): > 125 µg/mL; MIC (Staphylococcus aureus [23]): > 125 µg/mL; MIC (Staphylococcus aureus [24]): > 125 µg/mL; MIC (Staphylococcus aureus [25]): > 125 µg/mL; MIC (Staphylococcus aureus [26]): > 125 µg/mL; MIC (Staphylococcus aureus [27]): > 125 µg/mL; MIC (Staphylococcus aureus [28]): > 125 µg/mL; MIC (Staphylococcus aureus [29]): > 125 µg/mL; MIC (Staphylococcus aureus [30]): > 125 µg/mL; MIC (Staphylococcus aureus [31]): > 125 µg/mL; MIC (Staphylococcus aureus [32]): > 125 µg/mL
CC(C)CCn1c(=O)c2ccccc2[s+]1[O-] (stereo not given)	> 125 µg/mL	> 125 µg/mL	> 125 µg/mL	> 125 µg/mL	> 125 µg/mL	> 125 µg/mL	> 125 µg/mL	> 125 µg/mL	> 125 µg/mL	> 125 µg/mL	> 125 µg/mL	> 125 µg/mL	> 125 µg/mL	> 125 µg/mL	> 125 µg/mL	> 125 µg/mL	> 125 µg/mL	> 125 µg/mL	> 125 µg/mL	> 125 µg/mL	MIC (Staphylococcus aureus [18]): > 125 µg/mL; MIC [19]: > 125 µg/mL; MIC [20]: > 125 µg/mL; MIC (Staphylococcus aureus [21]): > 125 µg/mL; MIC (Staphylococcus aureus [22]): > 125 µg/mL; MIC (Staphylococcus aureus [23]): > 125 µg/mL; MIC (Staphylococcus aureus [24]): > 125 µg/mL; MIC (Staphylococcus aureus [25]): > 125 µg/mL; MIC (Staphylococcus aureus [26]): > 125 µg/mL; MIC (Staphylococcus aureus [27]): > 125 µg/mL; MIC (Staphylococcus aureus [28]): > 125 µg/mL; MIC (Staphylococcus aureus [29]): > 125 µg/mL; MIC (Staphylococcus aureus [30]): > 125 µg/mL; MIC (Staphylococcus aureus [31]): > 125 µg/mL; MIC (Staphylococcus aureus [32]): > 125 µg/mL
CCCCCCCCCCCCn1sc2ccccc2c1=O	3.9 µg/mL (≈ 12.2 µM)	15.6 µg/mL (≈ 48.8 µM)	0.25 µg/mL (≈ 0.782 µM)	> 125 µg/mL	7.8 µg/mL (≈ 24.4 µM)	3.9 µg/mL (≈ 12.2 µM)	3.9 µg/mL (≈ 12.2 µM)	1 µg/mL (≈ 3.13 µM)	> 125 µg/mL	2 µg/mL (≈ 6.26 µM)	1 µg/mL (≈ 3.13 µM)	1 µg/mL (≈ 3.13 µM)	15.6 µg/mL (≈ 48.8 µM)	1 µg/mL (≈ 3.13 µM)	1 µg/mL (≈ 3.13 µM)	62.5 µg/mL (≈ 196 µM)	3.9 µg/mL (≈ 12.2 µM)	2 µg/mL (≈ 6.26 µM)	1 µg/mL (≈ 3.13 µM)	1 µg/mL (≈ 3.13 µM)	MIC (Staphylococcus aureus [18]): 7.8 µg/mL (≈ 24.4 µM); MIC [19]: 7.8 µg/mL (≈ 24.4 µM); MIC [20]: 0.25 µg/mL (≈ 0.782 µM); MIC (Staphylococcus aureus [21]): 3.9 µg/mL (≈ 12.2 µM); MIC (Staphylococcus aureus [22]): 3.9 µg/mL (≈ 12.2 µM); MIC (Staphylococcus aureus [23]): 3.9 µg/mL (≈ 12.2 µM); MIC (Staphylococcus aureus [24]): 7.8 µg/mL (≈ 24.4 µM); MIC (Staphylococcus aureus [25]): 1 µg/mL (≈ 3.13 µM); MIC (Staphylococcus aureus [26]): 3.9 µg/mL (≈ 12.2 µM); MIC (Staphylococcus aureus [27]): 2 µg/mL (≈ 6.26 µM); MIC (Staphylococcus aureus [28]): 1 µg/mL (≈ 3.13 µM); MIC (Staphylococcus aureus [29]): 3.9 µg/mL (≈ 12.2 µM); MIC (Staphylococcus aureus [30]): 2 µg/mL (≈ 6.26 µM); MIC (Staphylococcus aureus [31]): 0.5 µg/mL (≈ 1.56 µM); MIC (Staphylococcus aureus [32]): 15.6 µg/mL (≈ 48.8 µM)
